The text below walks through data of PMC3936293 (Theranostics, 2014).

Where two headings read alike, the source gives them in different places.

The conditions of series [1]: literature data, ref [11]; cited from earlier work.
Series [2] in a line: Metabolite analysis of plasma and urine by RP-HPLC. Format: in vivo, human. The procedure, abridged: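 Plasma was prepared by centrifuging blood drawn at 5 min, 30 min, 1 h and 4 h p.i., deproteinised with two volumes of ethanol, centrifuged again, and the supernatant analysed. In patient 2, a 2 h urine sample was loaded onto a C18 cartridge and eluted with ethanol. Analysis used reversed-phase HPLC (C18; 0.1% TFA in water/acetonitrile gradient) with photodiode-array and flow-through gamma detection.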

Series [3] is described as follows: PET/CT imaging of tumor and organ uptake. Type of series: in vivo. Conditions: male, human, total radioactivity.
A further series is described as follows: Radiation dosimetry. Format: in vivo, human. An outline of the steps: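 PET scans were taken at 20 min, 4 h and 20 h p.i., with attenuation correction by 68Ge transmission or CT. Body-weight-normalised SUVs came from circular ROIs centred in each organ. Urine was collected to 18 h in patients 2 and 3, and total excretion was calculated from 1 mL aliquots. Absorbed doses were computed in OLINDA/EXM 1.0 from the time-activity curves and urinary excretion (dynamic bladder model, 3-h voiding interval). Values are mean ± SD.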

Series [4] can be described thus: Safety monitoring after injection. The following applies: 4 patients; laboratory tests before and 1-2 weeks after injection. Type of series: in vivo, human. The procedure, abridged: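 Patients were monitored from tracer administration until the end of the last PET/CT session (20 h p.i.) by interview, electrocardiography, heart rate and blood pressure. Serum electrolytes, liver and pancreatic enzymes, creatinine and blood counts were measured before and 1-2 weeks after injection (130-233 MBq; 10-17 µg).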

The nature of series [5]: Blood radioactivity clearance. Type of series: in vivo, human. Conditions: bi-exponential fit of blood radioactivity concentration, 4 patients. An outline of the steps:
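Four patients with newly diagnosed prostate cancer, fasted at least 4 h, received the 64Cu-labelled GRPr antagonist (130-233 MBq; 10-17 µg) diluted in 0.9% NaCl with 0.1% bovine serum albumin. Venous blood was drawn at 1, 2, 3, 4, 5, 10, 15 and 30 min and at 1, 2 and 4 h p.i. Radioactivity per mL was gamma-counted, reported as mean ± SD, and fitted bi-exponentially.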

Where [6] appears, read: OLINDA/EXM 1.0, dynamic bladder model, 3-hour voiding interval, mean ± SD.

On to `C[N+](C)(CF)CCO` [^18F-fluorocholine], for which, in series [1], the Effective dose is reported as 0.031 ± 0,007 mSv/MBq, the Radiation dose kidney is 0.159 ± 0,072 mSv/MBq, the Radiation dose liver is reported as 0.059 ± 0,012 mSv/MBq and the Radiation dose spleen is 0.054 ± 0,021 mSv/MBq. The “Radiation dose urinary bladder wall” value in series [1] was 0.063 ± 0,060 mSv/MBq.

For `CC(C)C[C@H](NC(=O)C[C@H](O)[C@H](CC(C)C)NC(=O)[C@H](Cc1c[nH]cn1)NC(=O)CNC(=O)[C@@H](NC(=O)[C@H](C)NC(=O)[C@H](Cc1c[nH]c2ccccc12)NC(=O)[C@H](CCC(N)=O)NC(=O)[C@@H](Cc1ccccc1)NC(=O)COCCOCCOCCOCCNC(=O)CN1CCCN2CCN(CCCN(CC(=O)O)CC2)CC1)C(C)C)C(N)=O` [^64Cu-CB-TE2A-AR06, (^64Cu-4,11-bis(carboxymethyl)-1,4,8,11-tetraazabicyclo(6.6.2)hexadecane)-PEG4-D-Phe-Gln-Trp-Ala-Val-Gly-His-Sta-LeuNH2, metal not drawn], the metabolites in urine entry in series [2] (patient 2, 2 h urine sample, C18 column, ethanol elution) is “Only the parent compound was detected”. Besides, in series [2] (plasma at 5 min p.i., ethanol protein precipitation), the metabolites in plasma entry is given as “No metabolites were detected”. For the same compound, the SUV at 4 h in series [3] (bladder) was found to be 14 ± 6.63 SUV. The SUV at 4 h in series [3] (intestine) was 0.78 ± 0.68 SUV. Besides, in series [3] (kidney parenchyma), the SUV at 4 h was 1.64 ± 0.37 SUV and the SUV at 20 h came to 0.71 ± 0.34 SUV. For the same compound, the SUV at 4 h in series [3] (liver) was 1.8 ± 1.02 SUV. Further, in series [3] (pancreas), the SUV at 4 h came to 6.73 ± 3.34 SUV and the SUV at 20 h is 0.28 ± 0.22 SUV. The SUV at 4 h in series [3] (prostate) amounted to 0.95 ± 0.42 SUV. The SUV at 4 h in series [3] (urinary tract collection system) amounted to 5.86 ± 5.34 SUV. Further, in the series “Radiation dosimetry” (setting [6]), the Effective radiation dose was found to be 0.019 ± 0.008 mSv/MBq and the “Radiation dose urinary bladder wall” value is 0.176 ± 0.001 mSv/MBq. In “Radiation dosimetry” (OLINDA/EXM 1.0, mean ± SD), this compound gave a Radiation dose kidney of 0.033 ± 0.008 mSv/MBq, a Radiation dose liver of 0.039 ± 0.020 mSv/MBq, a Radiation dose pancreas of 0.094 ± 0.027 mSv/MBq and a Radiation dose spleen of 0.031 ± 0.024 mSv/MBq. Moreover, the “changes in vital signs, laboratory studies or electrocardiograms” value in series [4] is “No significant changes”. Moreover, in series [5], the “initial half-life in blood” value came out at 5 min and the “terminal half-life in blood” value was determined as 2.75 h.
